This is an account of results in ChEMBL document CHEMBL3085744, “Hepatoprotective prenylaromadendrane-type diterpenes from the gum resin of Boswellia carterii” (J Nat Prod, 2013).

The test system of one test is A2780. The experiment in a line: Cytotoxicity against human A2780 cells by MTT assay. Format: cell-based. A general note: Formazan colour is commonly taken as a measure of viable cells.
Test [1] can be described thus: Hepatoprotective activity in human HL-7702 cells assessed as inhibition of D-galactosamine-induced cell toxicity incubated for 1 hr prior to D-galactosamine-challenge measured after 24 hrs by MTT assay relative to control. The test is classed as functional, L02.
Test [2] can be described thus: Cytotoxicity against human Bel7402 cells by MTT assay. Format: cell-based. Conditions: Bel-7402.
The nature of test [3]: Cytotoxicity against human BGC823 cells by MTT assay. The test is classed as cell-based. Conditions: BGC-823.
Test [4] has as its system L02. Kind of test: Hepatoprotective activity against D-galactosamine-induced cell toxicity in human HL-7702 cells assessed as cell survival incubated for 1 hr prior to D-galactosamine-challenge measured after 24 hrs by MTT assay relative to normal cells. The test is classed as functional. On the set-up: concentration or dose not given beside the values. In outline: (§1)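 HL-7702 cells (2 × 10^4 per well) precultured 24 h at 37 °C, 5% CO2 in RPMI 1640 with 10% fetal calf serum, penicillin and streptomycin. Test compound (10 μM) added in fresh medium for 1 h, then 25 mM D-galactosamine for 24 h. MTT 0.5 mg/mL 4 h, formazan in DMSO, OD 492 nm. Survival as % of normal; means ± SD, n = 3; bicyclol 10 μM as positive control.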

The next test has as its system Neuron. Kind of test: Neuroprotective activity against MPP+-induced neuronal cell injury in neurons (unknown origin). Format: functional, cell-based.
Another test deals with A549. The experiment in a line: Cytotoxicity against human A549 cells by MTT assay. Format: cell-based.
A short description of test [5]: Cytotoxicity against human HCT8 cells by MTT assay. Format: cell-based. Conditions: HCT-8.
In test [6] the test system is L02. Kind of test: Hepatoprotective activity against D-galactosamine-induced cell toxicity in human HL-7702 cells assessed as cell survival at 10 uM incubated for 1 hr prior to D-galactosamine-challenge measured after 24 hrs by MTT assay relative to normal cells. Format: functional. Particulars: read-out: Survival. In outline:
as §1

Activity calls are given as the source filed them. No cut-off for these calls is given here.

Usually IC50 stands for the point on the concentration scale where inhibition reaches its midpoint. For the compound `C=C1CC[C@@H]2[C@H]([C@@H]3[C@H]1CC[C@]3(C)O)[C@@]2(C)/C=C/C=C(/C)CO`, the 50% inhibitory concentration (IC50) (in the test on A2780; in [2]; in test [3]; in the test with A549; in test [5]) was greater than 10 µM each time. The “inhibition (INH)” value in [1] is reported as 26.1%. The Survival in the test with L02 [4] was 69%. The result with Neuron was inactive.

In the case of `C=C1CC[C@@H]2[C@H]([C@@H]3[C@H]1CC[C@]3(C)O)[C@@]2(C)C(/C=C/C(C)(C)O)OC` (stereo not given in full), the IC50 (in the test with A2780; in test [2]; in [3]; with A549; in test [5]) was greater than 10 µM throughout. Moreover, the result with Neuron was inactive.

For the compound `C=C1CC[C@@H]2[C@H]([C@@H]3[C@H]1CC[C@]3(C)O)[C@@]2(C)C/C=C/C(C)(C)O`, the 50% inhibitory concentration (IC50) (with A2780; in test [2]; in test [3]; in the test with A549; in test [5]) was greater than 10 µM in each case. In addition, the “inhibition (INH)” value in test [1] is listed as 27%. For the same compound, the Survival with L02 [4] amounted to 70%. Besides, the outcome in the test with Neuron was inactive.

Regarding `C=C1CC[C@@H]2[C@H]([C@@H]3[C@H]1CC[C@]3(C)O)[C@@]2(C)C[C@H]1C=C(C)C(=O)O1`, the 50% inhibitory concentration (IC50) (in the test with A2780; in test [2]; in test [3]; with A549; in [5]) was greater than 10 µM in each case. The “inhibition (INH)” value in test [1] is 24.3%. For the same compound, the Survival with L02 [4] stood at 68%. In the test on Neuron, the outcome was inactive.

With `C=C1CC[C@@H]2[C@H]([C@@H]3[C@H]1CC[C@]3(C)O)[C@@]2(C)CC/C=C(/C)CO`, the IC50 (in the test with A2780; in test [2]; in test [3]; with A549; in test [5]) was greater than 10 µM each time. Further, the “inhibition (INH)” value in test [1] came out at 33.6%. For the same compound, in the test on L02 [4], the Survival worked out at 73%. The result in the test with Neuron was inactive.

For `C=C1CC[C@@H]2[C@H]([C@H]3[C@H](C)CC[C@@H]13)[C@@]2(C)C[C@H](O)/C=C(/C)CO`, the IC50 (in the test on A2780; in test [2]; in test [3]; in the test on A549; in test [5]) was greater than 10 µM throughout. Besides, the “inhibition (INH)” value in test [1] is given as 36.3%. In addition, in the test with L02 [4], the Survival was determined as 73%. In the test with Neuron, the outcome was inactive.

On to `COC(=O)c1cc(OC)c2c(c1-c1c(CO)cc(OC)c3c1OCO3)OCO2` [BICYCLOL], for which the “inhibition (INH)” value in test [1] was 42.5%. Also, the viability at 10 µM in the test with L02 [6] came to 76%.

Take `C=C1CC[C@@H]2[C@H]([C@@H]3[C@H]1CC[C@]3(C)O)[C@@]2(C)/C=C/C=C(\C)C=O`: the IC50 (with A2780; in [2]; in test [3]; with A549; in test [5]) was greater than 10 µM in each case. In [1], the “inhibition (INH)” value is 69.6%. In addition, the Survival in the test with L02 [4] was determined as 88%. In addition, in the test with Neuron, the outcome was inactive.

As for `C=C1CC[C@@H]2[C@H]([C@@H]3[C@H]1CC[C@]3(C)O)[C@@]2(C)C[C@@H]1C=C(C)C(=O)O1`, the half-maximal inhibitory concentration (IC50) (in the test on A2780; in test [2]; in test [3]; in the test on A549; in [5]) was greater than 10 µM throughout. Moreover, in test [1], the “inhibition (INH)” value is on record as 33.6%. In addition, the Survival in the test on L02 [4] worked out at 73%. Besides, the result in the test on Neuron was inactive.

For `C=C1CC[C@@H]2[C@H]([C@@H]3[C@H]1CC[C@]3(C)O)[C@@]2(C)[C@@H]1C(=O)C(C)=C[C@H]1O`, the IC50 (in the test on A2780; in test [2]; in test [3]; in the test on A549; in test [5]) was greater than 10 µM throughout. In the test on Neuron, the result was inactive.
